Screens (PubChem)
Most compounds without a hit are left out; they make up all but 2.5% or so of the library.
HGIII-sPLA2 inh = Blocks human group III sPLA2 activity | Q9NZ20 | QFRET BODIPY PC-A2 liposome hydrolysis, fluorescence | inhibition, % at 12.2 µM | 370,000 tested, 0.56% active | AID 743126;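 active = inhibition above mean plus 3 SD of compounds lying within the high and low control bounds, cut at about 19% in these data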;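 note: 0% = median of test compound wells and 100% = no enzyme DMSO wells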
MC4R ag barr = agonists of human melanocortin 4 receptor (MC4R) beta-arrestin. U2OS MC4R beta-arrestin complementation, luminescence; percent of melanotan II response, DMSO zero. activation, % at 8.9 µM. 360,000 tested, 0.98% active. AID 540308;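 active = activation above a per-plate cutoff, the mean activation of sample wells on that plate plus 3 SD, cut at about 8% in these data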
Target sequence (P32245 whole entry, looked up): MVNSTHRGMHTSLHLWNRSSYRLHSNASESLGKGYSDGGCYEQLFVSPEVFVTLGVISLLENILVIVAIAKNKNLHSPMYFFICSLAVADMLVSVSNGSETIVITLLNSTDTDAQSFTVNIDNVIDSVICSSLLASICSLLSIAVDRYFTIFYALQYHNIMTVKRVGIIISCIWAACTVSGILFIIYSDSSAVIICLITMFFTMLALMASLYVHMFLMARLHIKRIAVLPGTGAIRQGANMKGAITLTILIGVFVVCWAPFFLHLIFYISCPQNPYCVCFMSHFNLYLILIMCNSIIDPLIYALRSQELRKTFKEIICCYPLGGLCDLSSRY
MC4R antagonist = antagonists of human melanocortin 4 receptor (MC4R); inhibition, % at 6.5 µM; 360,000 tested, 0.48% active; MC4R-expressing cells, MTII-stimulated cAMP, LANCE TR-FRET; P32245;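 active = inhibition above its plate's cutoff, the mean of tested wells on that plate plus 3 SD, cut at about 29% in these data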;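 note: 0% = Melanotan II alone and 100% = Melanotan II plus saturating MCL0020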
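system = U2OS cells with stable human MC4R expression | also added = Melanotan II challenge after compound preincubation | dosing = one concentration, 6.5 µM nominal | incubation = compound 30 min, challenge 1 h, detection 1 h | measured by = TR-FRET with Eu-cAMP and labeled anti-cAMP, 671 nm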
NTR1 ag = activates human neurotensin receptor 1; P30989; NTR1-U2OS beta-arrestin-GFP spot imaging, agonist mode; activation, % at 20 µM; 330,000 tested, 0.17% active; AID 493036;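 active = activation at or above 40% of the spot to cytoplasm intensity ratio, with at least 20 cells analyzed; inconclusive = wells under 20 cells, flagged as cytotoxic or low count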;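 note: 0% = DMSO without peptide and 100% = 100 nM NTR1 peptide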
Granule exo inh = lytic granule exocytosis inhibition. 360,000 tested, 0.66% active. AID 651702. inhibition, % at 10 µM. TALL-104 LAMP-1 surface exposure, flow cytometry; cells stimulated with thapsigargin and PMA;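 active = inhibition above about 55%, limit read from the data; inconclusive = no clear call, values can overlap the other calls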
Bfl-1 A1 inh = inhibitors of the anti-apoptotic protein A1, read as caspase activation; caspase activation, % (test concentration not listed); MEF A1-2A-BIM cells, Caspase-Glo 3/7 luminescence, 3 h; percent of clofoctol response, vehicle zero; 330,000 tested, 0.066% active; AID 2462;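 active = over half of replicate activation scores above 10%, or exactly half above 10 with the replicate mean above 10; inconclusive = replicate mean below 10 yet half the replicates above 10; inactive = over half of replicates below 10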
U2OS cAMP counter = nonselective cAMP signaling inhibitor, MC4R antagonist counter-screen. inhibition, % at 6.5 µM. shares compounds with MC4R antagonist. parental U2OS, forskolin cAMP, LANCE TR-FRET. 1,600 tested, 26% active. AID 602193;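 active = mean inhibition over triplicates above the low-control well mean plus 3 SD, set per campaign, cut at about 13% in these data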;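 note: signal is single emission at 671 nm which falls as cellular cAMP rises; 0% = forskolin-stimulated wells and 100% = buffer without forskolin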
MC4R cAMP antag = human MC4R cAMP antagonism confirmation. inhibition, % at 6.5 µM. AID 602195. 1,600 tested, 27% active. MC4R-expressing cells, MTII-stimulated cAMP, TR-FRET. shares compounds with MC4R antagonist; in the data active = inhibition above about 29%;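 note: 0% = agonist stimulated wells alone and 100% = agonist stimulated wells plus saturating reference antagonist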
An asterisk follows results filed as active; u = inconclusive; x = not tested or not shown.

SMILES	HGIII-sPLA2 inh	MC4R ag barr	MC4R antagonist	NTR1 ag	Granule exo inh	Bfl-1 A1 inh	U2OS cAMP counter	MC4R cAMP antag
Cc1ccc(NC(=O)CN(C)C(=O)Cn2ncc(Cl)c(Cl)c2=O)cc1	14	-1	30*	x	0	0	26*	24
O=C(c1ccco1)N1CCN(c2ncnc3scc(-c4ccc(Cl)cc4)c23)CC1	2	4	31*	x	1	x	-3	6
COC(=O)c1cc2c(c3c4ccccc4n(S(=O)(=O)c4cccc(C)c4)c13)C(=O)N(Cc1ccccc1OC)C2	5	x	x	x	x	x	x	x
Cc1ccc(NC(=O)NNC(=O)c2cc3ccccc3cc2O)c(C)c1	16	0	0	0	20	0	x	x
O=C(NCCOc1ccccc1Cl)c1ncn[nH]1	-5	0	30*	-2	0	-1	-2	-9
COc1cccc(CO[C@H]2C=C[C@@H](c3ccccc3)O[C@@H]2COC(C)=O)c1	3	x	x	x	x	x	x	x
O=C(CS(=O)c1ccc(C(F)(F)F)cc1[N+](=O)[O-])Oc1ccccc1 (stereo not given)	-1	3	49*	15	56*	9.2*	13	34*
N#Cc1cnc(Oc2ccc(Cl)cc2)nc1N	3	-1	6	-1	-5	0	x	x
CCCCOc1cccc(OCC(=O)Nc2nc3ccccc3[nH]2)c1	9	7	33*	-2	0	0	-9	-23
O=C(Nc1ccccc1Cl)c1c(F)c(F)c(F)c(F)c1F	-9	2	37*	4	3	0	49*	77*
O=C(NC(=S)NCCC1=CCCCC1)c1ccc(Br)o1	-5	0	0	8	1	0	x	x
Cc1ccc(CNC(=O)CSc2nc3n[nH]c(C)c3c(=N)n2-c2cccc(C)c2)cc1	-6	0	8	4	3	-1	x	x
O=C1[C@@H]2[C@@H](CN3CN(c4ccccc4)N=C(c4ccccc4)[C@@]23c2ccccc2)C(=O)N1c1ccccc1	0	0	-2	x	8	x	x	x
O=C(CCCN1C(=O)/C(=C/c2cccs2)SC1=S)NNC(=O)c1ccncc1	3	1	7	4	-17	-1	x	x
O=C(Cn1ncc(Cl)c(Cl)c1=O)NCC1CCCCC1	-5	0	58*	x	22	10*	33*	56*
O=C(NCCc1nc2ccccc2[nH]1)c1ccc(Cl)c([N+](=O)[O-])c1	7	0	12	0	0	0	x	x
O=C(OC1CCOC1=O)c1cc(-c2cccs2)nc2ccccc12 (stereo not given)	-4	1	35*	5	-2	-2	26*	38*
CCc1cc2cccc(C)c2nc1SCC(=O)NC1CCCC1	-2	-1	6	-1	25	0	x	x
Cc1cc(C)nc(NC(=S)Nc2ccc(F)cc2F)c1	7	0	4	-1	0	-1	x	x
CCOC(=O)Cn1nnnc1CN(Cc1cccs1)Cc1cc2cc(C)ccc2[nH]c1=O	-4	2	31*	0	0	-1	9	10
COc1cc(NC(=S)Nc2ncccc2C)cc(OC)c1OC	1	0	1	1	-14	0	x	x
CC(=O)Nc1ccc(NC(=O)CSc2ccccn2)cc1	0	0	-10	2	-1	0	x	x
O=C(CNC(=O)/C(=C\c1ccc(Br)cc1)NC(=O)c1ccccc1)OCc1ccccc1	-19	-3	40*	22	3	0	19*	48*
CCOc1ccc(-n2c(SCC(=O)Nc3ccccc3CC)nc3n[nH]c(C)c3c2=N)cc1	3	x	x	1	x	0	x	x
C/C(=N/NC(=O)CSc1nnc(SCc2ccc(C)cc2)s1)c1cccc(O)c1	0	x	x	x	x	x	x	x
SMILES	HGIII-sPLA2 inh	MC4R ag barr	MC4R antagonist	NTR1 ag	Granule exo inh	Bfl-1 A1 inh	U2OS cAMP counter	MC4R cAMP antag
COc1ccc([N+](=O)[O-])c(C=CC(=O)c2ccccn2)c1	4	0	30*	x	-1	x	-1	14
CC(=O)c1nn(-c2cccc(Br)c2)cc1C(=O)c1ccco1	5	-2	1	1	0	0	x	x
COc1ccc2c(C#CCCO)c(-c3ccc(S(C)(=O)=O)cc3)sc2c1	-37	8	36*	9	-1	0	-5	5
N#C/C(=C/c1ccc(N2CCCCC2)o1)C(=O)Nc1ccc2ccccc2c1	-96	-3	29*	x	63*	x	-3	13
COc1ccccc1NS(=O)(=O)c1cccc(NC(=O)c2cc3ccccc3oc2=O)c1	3	7	29*	0	-6	0	-5	-11
Cc1cc(N2CCN(C)CC2)nc(=S)[nH]1	11	-1	29*	0	-3	-1	0	-4
NS(=O)(=O)c1ccc(CNC(=O)c2cc(-c3ccccn3)nc3ccc(Cl)cc23)cc1	-4	-2	30*	0	-1	0	12	13
O=C(C1CCCN(S(=O)(=O)c2cccc3ccccc23)C1)N1CCN(Cc2ccccc2)CC1 (stereo not given)	-9	x	x	x	x	x	x	x
COC(=O)c1sc(N)c(C(=O)OC)c1COC(=O)CNS(=O)(=O)c1ccc(C)c(C)c1	-37	1	32*	1	-6	1	8	19
Cc1cc(N2CCCC2=O)ccc1S(=O)(=O)Nc1c(C)nn(C)c1C	8	0	34*	1	-1	0	1	12
Cc1cc(NC(=O)COC(=O)CNS(=O)(=O)c2ccc(C)c(C)c2)no1	5	-2	47*	0	-3	0	14*	30*
CCOc1c(O)ccc(C2NC(=O)NC(C)=C2C(=O)OC)c1[N+](=O)[O-] (stereo not given)	-3	-3	30*	0	0	0	-4	-11
COc1ccc(C(=O)COC(=O)C2CCCN2C(=O)C23CC4CC(CC(C4)C2)C3)cc1 (stereo not given)	5	-1	2	1	-6	0	x	x
CC(C)[C@H](CN1CCC[C@H]1CN1C(N)=NC[C@H]1C(C)C)N1C[C@@H](Cc2ccccc2)N(CCCC2CCCC2)C1=N	x	0	30*	0	3	0	-3	27
CC1(C)C[C@H](O)[C@]2(CO)CC[C@]3(C)C(=CCC4[C@@]5(C)CC[C@H](O)C(C)(C)C5CC[C@]43C)[C@@H]2C1 (stereo not given in full)	-4	-1	2	3	5	1	x	x
Cc1ccc(S(=O)(=O)NCCCc2ccc3c(c2)[C@]2(CCC[C@@H](OCc4ccccc4)[C@@H]2NC(=O)CCc2ccccc2)C(=O)N3Cc2ccccc2)cc1	-2	x	x	x	x	x	x	x
